Results collected from several papers.
Lines come from different studies, so protocols differ.
EGFR del746-750: Epidermal growth factor receptor (EGFR, Homo sapiens, UniProt P00533, del746-750)
EGFR L858R: Epidermal growth factor receptor (EGFR, Homo sapiens, UniProt P00533, L858R)
EGFR del747-752/P753S: Epidermal growth factor receptor (EGFR, Homo sapiens, UniProt P00533, del747-752/P753S)
EGFR del752-759: Epidermal growth factor receptor (EGFR, Homo sapiens, UniProt P00533, del752-759)
EGFR T790M: Epidermal growth factor receptor (EGFR, Homo sapiens, UniProt P00533, T790M)
EGFR L861Q: Epidermal growth factor receptor (EGFR, Homo sapiens, UniProt P00533, L861Q)
EGFR: Epidermal growth factor receptor (EGFR, Homo sapiens, UniProt P00533)
EGFR G719S: Epidermal growth factor receptor (EGFR, Homo sapiens, UniProt P00533, G719S)

| Compound | target | observed | technique | concentration | remaining binding [%] |
| --- | --- | --- | --- | --- | --- |
| CC(C)CC(=O)N1CCc2nc(-c3ccc(Br)cc3)nc(N(C)Cc3ccccc3)c2C1 | EGFR del746-750 | cell-free assay | competition with immobilised ligand | 0.1 µM | 100 |
| C[C@@H]1CCN(c2nccc(-c3cnn4ncccc34)n2)C1 | EGFR L858R | binding | – | 1 µM | 93 |
| O=C(Nc1c[nH]nc1C(=O)NC1CCNCC1)c1cc(F)cc(F)c1 | EGFR L858R | binding | competition with immobilised ligand | 1 µM | 90 |
| CCN1CCN(Cc2ccc(C(=O)Nc3ccc(C)c(Oc4ccc5c(c4)CC(=O)N5)c3)cc2C(F)(F)F)CC1 | Epidermal growth factor receptor (EGFR, Homo sapiens, UniProt P00533, G719C) | binding | competition with immobilised ligand | 1 µM | 100 |
| C[C@@]1(Cc2ccc(C#N)cc2)C(=O)N(c2cc(Cl)cc(Cl)c2)c2ncc(C(=O)NC3(c4nc(C5CCC5)no4)CC3)n21 | EGFR del747-752/P753S | cell-free assay | competition with immobilised ligand | 1 µM | 58 |
| O=C(NCC1CCOCC1)c1n[nH]cc1NC(=O)c1c(F)cccc1F | EGFR del752-759 | binding | competition with immobilised ligand | 1 µM | 100 |
| O=C(NCCCN1CCOCC1)c1ccc(Nc2ncc(Cl)c(-c3ccc(Cl)s3)n2)cc1 | EGFR del747-752/P753S | binding | competition with immobilised ligand | 1 µM | 98 |
| N[C@@H]1CCN(c2nccc(-c3cnn4ncccc34)n2)C1 | EGFR T790M | binding | – | 1 µM | 100 |
| O=C(c1ccc(Nc2ncc(Cl)c(-c3cc4ccccc4s3)n2)cc1)N1CCC(N2CCCC2)CC1 | EGFR L861Q | binding | competition with immobilised ligand | 1 µM | 92 |
| COc1cnc(Nc2cccc(S(N)(=O)=O)c2)nc1N1CCN(c2ccccc2)CC1 | EGFR del746-750 | binding | competition with immobilised ligand | 1 µM | 90 |
| Cc1cnc(Nc2ccc(C(=O)N3CCC(N4CCCC4)CC3)cc2)nc1-c1cc2ccccc2s1 | EGFR | binding | competition with immobilised ligand | 1 µM | 83 |
| COc1cnc(Nc2cccc(S(N)(=O)=O)c2)nc1N1CCN(c2ccccc2)C(=O)C1 | EGFR del746-750 | binding | competition with immobilised ligand | 1 µM | 96 |
| COc1ccnn2ncc(-c3ccnc(N(C)C)n3)c12 | EGFR G719S | binding | – | 1 µM | 96 |
| CNC(=O)[C@@H]1CC[C@@H](n2c(-c3ccc4cnccc4c3)nc3ccc(C(=O)NCc4cccc(C(N)=O)c4)cc32)C1 | EGFR del752-759 | binding | competition with immobilised ligand | 1 µM | 91 |
| CN(C)c1ncnc(-c2ccc3nc(Nc4cc(CN5CCN(C(=O)CC(F)(F)F)CC5)ccn4)[nH]c3c2)c1Cl | Epidermal growth factor receptor (EGFR, Homo sapiens, UniProt P00533, del747-750/T751S) | cell-free assay | competition with immobilised ligand | 1 µM | 88 |
| O=C(NCCCN1CCOCC1)c1ccc(Nc2nccc(-c3cc4ccccc4s3)n2)cc1 | EGFR L861Q | binding | competition with immobilised ligand | 1 µM | 99 |
| CN(C(=O)c1ccccc1)c1cc(N(C)c2ccc3c(c2)CCc2ccc(C(=O)NCCN4CCOCC4)cc2C3=O)ccc1F | EGFR L861Q | cell-free assay | competition with immobilised ligand | 1 µM | 100 |
| O=C(c1ccc(Nc2nccc(-c3cc4ccccc4s3)n2)cc1)N1CCC(N2CCCC2)CC1 | EGFR del752-759 | binding | competition with immobilised ligand | 1 µM | 93 |
| c1cncc(-c2cccc(Nc3nccc(NC4CCCCC4)n3)c2)c1 | EGFR T790M | binding | competition with immobilised ligand | 10 µM | 33 |
| O=C(c1ccc(Nc2ncc(Cl)c(-c3ccc(Cl)s3)n2)cc1)N1CCC(N2CCCC2)CC1 | EGFR | binding | competition with immobilised ligand | 1 µM | 86 |
| COc1cc(-c2cn(C3CCc4ccccc4N(CC(F)(F)F)C3=O)nn2)ccc1-n1ccc(C)n1 (centres unmarked) | EGFR T790M | cell-free assay | competition with immobilised ligand | 1 µM | 59 |
| CN(C)c1nccc(-c2cnc3ncccn23)n1 | EGFR G719S | binding | – | 1 µM | 84 |
| Nc1ncc2c(n1)-c1c([nH]c3ccc(C#CC4CC4)cc13)CCCC2 | EGFR | binding | competition with immobilised ligand | 1 µM | 80 |
| CN(C)c1ncc(F)c(-c2cnn3ncccc23)n1 | EGFR | binding | – | 1 µM | 82 |
| Cn1nc(C(=O)NCc2ccc(C(=O)O)cc2)cc1-c1ccc2[nH]ccc2c1 | EGFR L861Q | cell-free assay | competition with immobilised ligand | 0.1 µM | 69 |
| CC1CCCN1c1nccc(-c2cnn3ncccc23)n1 (centres unmarked) | EGFR T790M | binding | – | 1 µM | 100 |
| COc1ccc2c(c1)O[C@H](c1ccc(OC)c(OC)c1)C[C@@H]2NC(=O)C1(c2ccc3c(c2)OC(F)(F)O3)CC1 | EGFR G719S | cell-free assay | competition with immobilised ligand | 1 µM | 99 |
| c1cnn2ncc(-c3ccnc(N4CCC45COC5)n3)c2c1 | EGFR G719S | binding | – | 1 µM | 100 |
| c1ccc(N2CCN(Cc3nc4ccccc4[nH]3)CC2)nc1 | EGFR L858R | cell-free assay | competition with immobilised ligand | 1 µM | 100 |
